The nature of assay [1]: inhibitors of TNFa-induced NFkB p65 translocation, primary screen, imaging, HUVEC, MLSMR starter and 10KST1 sets (AID 438;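 active = inhibition above 20% together with a positive visual image hit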;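 also: compound added about 3h40 before a 20 min TNFalpha stimulation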;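 as to inhibition: signal is the nuclear over cytoplasmic p65 intensity ratio per well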). Particulars: HUVEC TNFa-induced p65 nuclear translocation; cell count: measured here: nuclei count (cytotoxicity indicator), at 2.08 µM; inhibition: at 2 µM, stronger effect = higher value, 0% TNFa-plus-vehicle, 100% no-TNFa wells.
Assay [2] is described as follows: endothelial E-selectin expression blockers – imaging, HUVEC, immunofluorescence, MLSMR starter and 10KST1 sets, primary screen (AID 487).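 As to inhibition: signal is fraction of cell area covered by stained E-selectin grains.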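 As to nuclei count: 100% = median nuclei count of all wells on the same plate.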 Particulars: HUVEC TNFalpha-induced E-selectin immunofluorescence imaging, at 2 µM; inhibition: stronger effect = higher value; nuclei count: measured here: cell number, toxicity.
A short description of assay [3]: Primary imaging screen for DUSP6 inhibitors that restore phospho-Erk in transfected HeLa cells, chemical complementation (AID 609;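 active = compounds giving at least 50% inhibition in the cell-based MKP-3 phosphatase rescue imaging test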;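 as to inhibition: phospho-Erk level distribution per well compared with pooled transfected vehicle control wells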). Particulars: HeLa MKP-3 transfected, phospho-Erk imaging KS statistic, at 10 µM, cells stimulated with TPA for 15 min.
Assay [4] deals with Dual specificity protein phosphatase 6 (Homo sapiens) (UniProt Q16828). Described as above. Particulars: HeLa MKP-3 transfected, phospho-Erk imaging KS statistic; at 10 µM; stronger effect = higher value; cells stimulated with TPA for 15 min.
Assay [5] has as its target Voltage-gated potassium channel subunit beta-2 (Rattus norvegicus) (UniProt P62483). Kind of assay: inhibitors of rat Kvbeta2 reductase activity – biochemical, NADPH fluorescence, primary screen (AID 622;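 active = fluorescence slope higher than the sample average by over 3 SD, cut at about -0.22 in these data, passing the limit was not always enough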;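 also: slope of raw intensity against log time taken from 70 to 1610 s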). Particulars: recombinant KvBeta, 4-cyanobenzaldehyde reduction, at 10 µM, stronger effect = higher value.
Assay [6] shares this target. Kind of assay: enhancers of rat Kvbeta2 NADPH turnover – biochemical, NADPH fluorescence, primary screen (AID 623;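 active = NADPH fluorescence slope more negative than the mean of all samples by about 3 SD, 99.7% confidence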;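 also: fluorescence intensity change per second fitted from 20 to 320 s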). Particulars: Recombinant KvBeta, NADPH fluorescence decrease slope, 10 min; at 10 µM; stronger effect = lower value.
For assay [7], the target named is Alpha-2C adrenergic receptor (Homo sapiens) (UniProt P18825). Kind of assay: compounds altering alpha2C-coupled GIRK flux – cell-based, HEK293 alpha2C/GIRK1/2, thallium flux, primary screen (AID 624;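 active = fluorescence slope after compound addition differing from the mean of all screened samples at 99.7% confidence, in either direction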;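 also: slope of fluorescence ratio to pre-addition baseline per second over 15 to 24 s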). Particulars: thallium flux BTC fluorescence, at 10 µM, actives lie on both sides.
Assay [8] in a line: inhibitors of larval lipid processing in zebrafish, primary screen, whole organism, PED6 fluorescence, gall bladder and intestine (AID 686;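 active = a full or partial loss of lipid-probe fluorescence in the fish gall bladder, intestine or both, judged by eye; inactive = no fluorescence loss, or compound toxic to the fish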;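 also: larvae 5 to 7 days old with five fish per well; signal comes from phospholipase A2 cleavage of quenched PED6 carried via bile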). Particulars: Zebrafish larvae PED6 lipid processing, fluorescence scoring; screened at 20 µM (by protocol). In a few lines: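 System: live zebrafish larvae aged 5-7 days, whole organism; measure: graded gall bladder and intestinal fluorescence inhibition per well; incubation: overnight exposure; reagent: ingested quenched lipid PED6 at 100 nM; signal: By-eye fluorescence microscopy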

Assay [9] can be described thus: loss of swimming-algae plug formation – whole organism, Chlamydomonas reinhardtii, WT vs cilia-less mutant, absorbance, 96-well, primary screen (AID 463189;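 active = inhibition at or above 50% relative to wild type and mutant plate controls; inactive = inhibition below 50%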;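 also: 0% = wild type cc124 cells in DMSO and 100% = ciliumless bld1 mutant cells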). Particulars: Chlamydomonas reinhardtii gravitaxis, OD600 absorbance, 2 days; at 10 µM; stronger effect = higher value.
[10] abbreviates: measured here: cell density z-score.
The mark [11] stands for this setting: measured here: nuclear c-Myc green intensity z-score.
Setting [12] is: measured here: nuclear pErk red intensity z-score, stronger effect = higher value.

Active and inactive are the calls of the source.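 The calls were made as follows, unless noted: active = visually confirmed hit in the image check and inhibition above 20%; inconclusive = visually confirmed hit but inhibition not above 20%; inactive = no visual hit in the image check.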

Dual specificity protein phosphatase 6 (Homo sapiens), sequence (Q16828 whole entry, looked up): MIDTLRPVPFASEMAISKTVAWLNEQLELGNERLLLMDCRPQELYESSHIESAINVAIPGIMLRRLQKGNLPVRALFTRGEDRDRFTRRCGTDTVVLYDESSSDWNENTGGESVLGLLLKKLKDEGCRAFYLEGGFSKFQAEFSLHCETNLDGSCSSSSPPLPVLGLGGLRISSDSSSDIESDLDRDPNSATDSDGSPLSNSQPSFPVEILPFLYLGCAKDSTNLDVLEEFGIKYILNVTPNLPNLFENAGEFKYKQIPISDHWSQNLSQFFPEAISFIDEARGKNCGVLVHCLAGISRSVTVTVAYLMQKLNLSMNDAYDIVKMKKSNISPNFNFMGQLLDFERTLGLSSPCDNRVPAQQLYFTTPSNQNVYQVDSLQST
Voltage-gated potassium channel subunit beta-2 (Rattus norvegicus), sequence (P62483 whole entry, looked up): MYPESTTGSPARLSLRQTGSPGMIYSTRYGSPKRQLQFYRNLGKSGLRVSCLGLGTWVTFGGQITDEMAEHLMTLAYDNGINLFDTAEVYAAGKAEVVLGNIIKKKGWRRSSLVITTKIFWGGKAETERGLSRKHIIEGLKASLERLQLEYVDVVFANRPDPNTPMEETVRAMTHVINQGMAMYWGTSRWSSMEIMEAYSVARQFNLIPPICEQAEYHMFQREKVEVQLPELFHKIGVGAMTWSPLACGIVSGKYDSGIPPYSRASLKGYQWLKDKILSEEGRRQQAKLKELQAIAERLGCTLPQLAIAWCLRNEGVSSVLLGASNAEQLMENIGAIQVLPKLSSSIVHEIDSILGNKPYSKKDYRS
Alpha-2C adrenergic receptor (Homo sapiens), sequence (P18825 whole entry, looked up): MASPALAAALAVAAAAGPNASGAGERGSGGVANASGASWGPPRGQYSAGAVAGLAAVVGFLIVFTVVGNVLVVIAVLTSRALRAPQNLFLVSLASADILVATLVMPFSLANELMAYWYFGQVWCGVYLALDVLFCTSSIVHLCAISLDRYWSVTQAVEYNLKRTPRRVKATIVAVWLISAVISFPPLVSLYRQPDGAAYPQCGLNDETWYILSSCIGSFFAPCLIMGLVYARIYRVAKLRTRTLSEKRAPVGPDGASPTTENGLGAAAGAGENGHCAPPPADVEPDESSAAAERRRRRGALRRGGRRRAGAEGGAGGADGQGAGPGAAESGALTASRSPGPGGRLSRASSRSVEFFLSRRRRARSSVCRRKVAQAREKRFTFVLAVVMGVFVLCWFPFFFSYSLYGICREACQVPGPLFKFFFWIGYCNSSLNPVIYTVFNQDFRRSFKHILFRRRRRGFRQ

On to `CCc1ccc2c(c1)C(C)=CC(C)(C)N2`, for which the cell count in [1] is 622. In addition, the inhibition (as a rule, the change of the read-out against control, counted positive when it falls) in [1] was -14.1% (inactive); in [2], -3.3% (inactive); in assay [4], -13.3% (inactive); in [9] it was 5.82% (inactive). Moreover, the nuclei count in assay [2] was found to be 176%. Moreover, the z-score is -1.35 in [3] (setting [10]), -0.276 in assay [3] (setting [11]) and 0.835 in assay [3] (setting [12]). Besides, the fluorescence slope in assay [5] is -0.431 (inactive). Further, the NADPH fluorescence slope in assay [6] was -6.9e-05 (inactive). In assay [7], the slope was 0.00542 (inactive). Also, the compound was classed as inactive in assay [8].
In the case of `Cc1coc2c(O)cc3c(c12)OC1(N2CCCCC2)C(=O)NCCCC31` (stereo unspecified), in assay [1], the cell count worked out at 537. Moreover, the inhibition in assay [1] was -25.4% (inactive); in assay [2], -78.3% (inactive); in [4] it was -15% (inactive); in assay [9], 19.5% (inactive). In assay [2], the nuclei count came out at 144%. The results for the z-score in assay [3] (setting [10]), in assay [3] (setting [11]) and in assay [3] (setting [12]) were -0.8, 0.13 and 2.15, respectively. The fluorescence slope in assay [5] is -0.515 (inactive). The NADPH fluorescence slope in assay [6] is -4.3e-05 (inactive). For the same compound, the slope in [7] is 0.00313 (inactive). Further, the call in assay [8] was inactive.
With `C=CCNc1sc(C(=O)C2CC2)c(N)c1C#N`, in assay [1], the cell count turned out to be 669. The inhibition in assay [1] was -24.9% (inactive); in assay [2], -70.3% (inactive); in assay [4] it was 19.4% (inactive); in [9], -5.34% (inactive). The same compound came in with a nuclei count in [2] of 173%. The results for the z-score in [3] (setting [10]), in assay [3] (setting [11]) and in [3] (setting [12]) were 0.613, -1.22 and 0.948, respectively. Also, the fluorescence slope in assay [5] was -0.366 (inactive). Moreover, the NADPH fluorescence slope in assay [6] was -3.3e-05 (inactive). Further, in assay [7], the slope is 0.00551 (inactive). The outcome in [8] was inactive.
With `CCOC(=O)CSc1nc(N)c(C#N)c(-c2ccc(OC)cc2)c1C#N`, in [1], the cell count is 475. Besides, the inhibition in [1] was 1.6% (inactive); in assay [2], -88.5% (inactive); in [4], 24.7% (inactive); in assay [9], -7.05% (inactive). Besides, the nuclei count in assay [2] was found to be 127%. For the same compound, the z-score in [3] (setting [10]) came to 0.441; in assay [3] (setting [11]), 1.58; in assay [3] (setting [12]), 1.28. The fluorescence slope in assay [5] was -0.52 (inactive). Also, the NADPH fluorescence slope in assay [6] is -3.8e-05 (inactive). In addition, in assay [7], the slope was 0.00551 (inactive). For the same compound, in assay [8], the call was inactive.
`N=c1c2c(-c3ccccc3)c(-c3ccccc3)n(Cc3ccccc3)c2ncn1CCCn1ccnc1`: the cell count in [1] was 551. Besides, the inhibition in assay [1] was -6.7% (inactive); in [2], 17.5% (inactive); in assay [4], -1.75% (inactive); in assay [9] it was 118% (active). This compound showed a nuclei count in assay [2] of 142%. In addition, the results for the z-score in [3] (setting [10]), in assay [3] (setting [11]) and in assay [3] (setting [12]) were -0.862, 0.115 and -0.203, respectively. Besides, the fluorescence slope in assay [5] is -0.292 (inactive). Moreover, the NADPH fluorescence slope in assay [6] was 9.2e-06 (inactive). The slope in assay [7] was 0.00345 (inactive). Also, in assay [8], the compound was classed as inactive.
For `C=C(Br)Cn1c(CCCC)nc2ccccc21`, the cell count in assay [1] worked out at 496. Also, the inhibition in [1] is -6.3% (inactive); in assay [2], -117% (inactive); in assay [4], 3.56% (inactive); in assay [9] it was 35.5% (inactive). In assay [2], this compound came in with a nuclei count of 145%. Besides, the z-score was 0.895 in assay [3] (setting [10]), -1.74 in [3] (setting [11]) and -1.25 in [3] (setting [12]). In assay [5], the fluorescence slope is -0.492 (inactive). Moreover, the NADPH fluorescence slope in assay [6] is -0.000115 (inactive). Also, the slope in assay [7] was 0.00483 (inactive). In addition, the outcome in [8] was inactive.
With `CCOC(=O)c1[nH]c2cc3c(cc2c1NC(=O)CN1CCc2ccccc2C1)OCO3`, the cell count in assay [1] turned out to be 523. In addition, the inhibition in assay [1] was 0.1% (inactive); in [2], -11.1% (inactive); in assay [4], -1.75% (inactive); in [9] it was 25.5% (inactive). Further, the nuclei count in assay [2] is 104%. The z-score in [3] (setting [10]) is -0.283; in [3] (setting [11]) it was -0.223; in assay [3] (setting [12]), -0.654. The fluorescence slope in assay [5] was -0.248 (inactive). Further, the NADPH fluorescence slope in [6] is -1e-07 (inactive). Besides, the slope in assay [7] was 0.00381 (inactive). Besides, the call in assay [8] was inactive.

(Values after PubChem BioAssay.)
